Results from ChEMBL document CHEMBL3259663, “3-Amido-3-aryl-piperidines: A Novel Class of Potent, Selective, and Orally Active GlyT1 Inhibitors” (ACS Med Chem Lett, 2014).

The molecules below were run against T1, Sodium- and chloride-dependent glycine transporter 1 (Homo sapiens, UniProt P48067) (assay: Inhibition of GlyT1 (unknown origin)).
T1 sequence (P48067 whole entry): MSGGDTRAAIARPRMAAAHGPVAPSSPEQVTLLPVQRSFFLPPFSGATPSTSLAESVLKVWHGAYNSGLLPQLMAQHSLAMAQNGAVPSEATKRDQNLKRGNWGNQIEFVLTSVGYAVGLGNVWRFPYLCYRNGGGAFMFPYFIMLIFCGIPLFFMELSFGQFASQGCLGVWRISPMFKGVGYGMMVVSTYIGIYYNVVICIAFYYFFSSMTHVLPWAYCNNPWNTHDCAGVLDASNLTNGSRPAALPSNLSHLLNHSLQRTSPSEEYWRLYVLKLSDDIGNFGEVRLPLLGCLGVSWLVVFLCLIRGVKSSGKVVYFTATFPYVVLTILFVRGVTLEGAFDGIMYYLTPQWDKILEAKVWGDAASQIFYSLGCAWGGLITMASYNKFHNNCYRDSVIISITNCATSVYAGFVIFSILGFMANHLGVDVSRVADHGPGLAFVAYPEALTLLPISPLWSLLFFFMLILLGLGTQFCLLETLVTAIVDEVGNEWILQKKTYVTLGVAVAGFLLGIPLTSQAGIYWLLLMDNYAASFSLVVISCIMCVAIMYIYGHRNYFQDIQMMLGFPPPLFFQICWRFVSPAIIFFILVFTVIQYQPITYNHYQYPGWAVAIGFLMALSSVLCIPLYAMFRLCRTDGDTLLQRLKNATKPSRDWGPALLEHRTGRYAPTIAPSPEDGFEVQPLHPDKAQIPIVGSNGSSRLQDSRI

| IC50 [nM] | SMILES |
| --- | --- |
| 140 | COc1cc(C(F)(F)F)cc(C(F)(F)F)c1C(=O)NC1(c2ccccc2)CCCN(C)C1 (stereo not given) |

What follows are molecules tested against T1, Sodium- and chloride-dependent glycine transporter 1 (assay: Inhibition of human GlyT1 expressed in cells assessed as [3H]glycine uptake).
Format: cell-based
Method in brief: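 [³H]-glycine uptake inhibition in cells transfected with human GlyT1. EC₅₀ values are the average of at least two independent experiments.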

| EC50 [nM] | SMILES |
| --- | --- |
| 670 | CN1CCCC(NC(=O)c2ccc(Cl)cc2Cl)(c2ccccc2)C1 (racemic) |
| 25 | COc1cc(C(F)(F)F)cc(SC)c1C(=O)NC1(c2cccc(Cl)c2)CCCN(C)C1 (racemic) |
| 180 | COc1cc(C(F)(F)F)cc(SC)c1C(=O)NC1(c2ccc(F)cn2)CCCN(C)C1 (racemic) |
| 28 | COc1cc(C(F)(F)F)cc(SC)c1C(=O)NC1(c2ccc(Cl)cc2)CCCN(C)C1 (racemic) |
| 110 | COc1cccc(C2(NC(=O)c3c(OC)cc(C(F)(F)F)cc3SC)CCCN(C)C2)c1 (racemic) |
| 1500 | COc1cccc(C(F)(F)F)c1C(=O)NC1(c2ccccc2)CCCN(C)C1 (racemic) |
| > 10000 | COc1cc(C(F)(F)F)cc(C(F)(F)F)c1C(=O)NC1(c2ccccc2)CCCN(C(C)=O)C1 (racemic) |
| 230 | COc1cc(C(F)(F)F)cc(C(F)(F)F)c1C(=O)NC1(c2ccccc2)CCCN(C(C)C)C1 (racemic) |
| > 10000 | COc1cc(C(F)(F)F)cc(C(F)(F)F)c1C(=O)NC1(c2ccccc2)CCCN(S(C)(=O)=O)C1 (racemic) |
| 230 | CCN1CCCC(NC(=O)c2c(OC)cc(C(F)(F)F)cc2C(F)(F)F)(c2ccccc2)C1 (racemic) |
| 170 | COc1ccc(C2(NC(=O)c3c(OC)cc(C(F)(F)F)cc3SC)CCCN(C)C2)cc1 (racemic) |
| 24 | COc1cc(C(F)(F)F)cc(SC)c1C(=O)NC1(c2ccccc2)CCCN(C)C1 (racemic) |
| 67 | CSc1cc(C(F)(F)F)ccc1C(=O)NC1(c2ccccc2)CCCN(C)C1 (racemic) |
| 54 | COc1cc(C(F)(F)F)cc(SC)c1C(=O)NC1(c2cccnc2)CCCN(C)C1 (racemic) |
| 6700 | COc1cc(C(F)(F)F)cc(C(F)(F)F)c1C(=O)NC1(c2ccccc2)CCCN(Cc2ccccc2)C1 (racemic) |
| 26 | COc1cc(C(F)(F)F)cc(SC)c1C(=O)NC1(c2ccc(F)cc2)CCCN(C)C1 (racemic) |
| > 10000 | COc1cc(C(F)(F)F)cc(SC)c1C(=O)NC1(c2ncccn2)CCCN(C)C1 (racemic) |

Further lines, the molecule ahead of its results:

| SMILES | EC50 [nM] |
| --- | --- |
| COc1cc(C(F)(F)F)cc(SC)c1C(=O)NC1(c2ccc(C)cc2)CCCN(C)C1 (racemic) | 230 |
| Cc1cc(C(F)(F)F)ccc1C(=O)NC1(c2ccccc2)CCCN(C)C1 (racemic) | 320 |
| COc1cc(C(F)(F)F)cc(SC)c1C(=O)NC1(c2ccncn2)CCCN(C)C1 (racemic) | 1700 |
| CN1CCCC(NC(=O)c2ccc(C(F)(F)F)cc2C(F)(F)F)(c2ccccc2)C1 (racemic) | 540 |
| CN1CCCC(NC(=O)c2ccc(C(F)(F)F)cc2Br)(c2ccccc2)C1 (racemic) | 300 |
| CN1CCCC(NC(=O)c2ccc(C(F)(F)F)cc2C#N)(c2ccccc2)C1 (racemic) | > 10000 |
| COc1cc(C(F)(F)F)cc(SC)c1C(=O)NC1(c2cccc(F)c2)CCCN(C)C1 (racemic) | 48 |
| COc1cc(C(F)(F)F)cc(C(F)(F)F)c1C(=O)NC1(c2ccccc2)CCCN(C(=O)c2ccccc2)C1 (racemic) | > 10000 |
| CN1CCCC(NC(=O)c2ccc(C(F)(F)F)cc2F)(c2ccccc2)C1 (racemic) | 9900 |
| COc1cc(C(F)(F)F)cc(SC)c1C(=O)NC1(c2ccncc2)CCCN(C)C1 (racemic) | 60 |
| COc1cc(C(F)(F)F)ccc1C(=O)NC1(c2ccccc2)CCCN(C)C1 (racemic) | 4800 |
| CN1CCCC(NC(=O)c2ccc(C(F)(F)F)cc2)(c2ccccc2)C1 (racemic) | > 10000 |
| COc1cc(C(F)(F)F)cc(SC)c1C(=O)NC1(c2cnccn2)CCCN(C)C1 (racemic) | 1670 |
| COc1cc(C(F)(F)F)cc(SC)c1C(=O)N[C@]1(c2ccccc2)CCCN(C)C1 | 180 |
| COc1cc(C(F)(F)F)cc(C(F)(F)F)c1C(=O)NC1(c2ccccc2)CCCNC1 (racemic) | 660 |
| COc1cc(C(F)(F)F)cc(C(F)(F)F)c1C(=O)NC1(c2ccccc2)CCCN(C2CCCC2)C1 (racemic) | 270 |
| COc1cc(C(F)(F)F)cc(C(F)(F)F)c1C(=O)NC1(c2ccccc2)CCCN(CC2CC2)C1 (racemic) | 380 |
